Measurements from PMC2735267 (Neuropharmacology, 2009).
Like-named read-outs stand apart in the source and are kept apart here. Marks after values point to notes of the source that are not given here.

Experiments:
[1] = tested on: β2 null mutant mice; test: 3-IC-induced hypothermia in β2 null mutant and wild-type mice; assay type: in vivo, mouse; details: 0.2 mg/kg ip
Procedure, shortened: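 Null mutants were backcrossed onto C57BL/6J for at least 10 generations, genotyped from tail DNA, and compared with wild-type mice (β2-/- n = 5; β4-/- n = 5). Test compound was given at 0.2 mg/kg IP in 10 µl/g body weight. Rectal temperature was taken every 5 minutes with a peanut-oil-lubricated probe inserted 1.5 cm. Data are mean ± SEM, analysed by repeated-measures ANOVA (time × genotype).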

[2] = tested on: cytisine-resistant [125I]epibatidine binding sites; details: for Cytisine-resistant [125I]epibatidine binding: 3-IC 0.2 mg/kg/h iv 7 days; for Cytisine-resistant [125I]epibatidine binding % change: 3-IC 0.2 mg/kg/h iv 7 days vs saline
[3] = tested on: [3H]dopamine release; details: read-out: EC50 [3H]dopamine release; rat striatal synaptosomes; ref Abin-Carriquiry et al., 2006; cited from earlier work
[4] = molecular target: human α7; details: read-out: Ki human α7; expressed in Xenopus oocytes; ref Slater et al., 2003; cited from earlier work
[5] = tested on: α7* nAChR binding sites; assay type: in vivo, DBA/2J mice; details: cerebral cortex membranes; 0.2 mg/kg/h iv 7 days
[6] = tested on: DBA/2J mice; test: 3-IC-induced hypothermia; assay type: in vivo, mouse
[7] = tested on: cytisine-sensitive [125I]epibatidine binding sites; assay type: in vivo, DBA/2J mice; details: for Cytisine-sensitive [125I]epibatidine binding: 3-IC 0.2 mg/kg/h iv 7 days; for Cytisine-sensitive [125I]epibatidine binding % change: 3-IC 0.2 mg/kg/h iv 7 days vs saline
[8] = dorsolateral geniculate nucleus
[9] = superior colliculus (optic nerve)
[10] = superior colliculus (sup. gray)

## O=c1c(I)ccc2n1C[C@@H]1CNC[C@H]2C1 [3-IC, 3-iodocytisine]
[1]; β2+/+ mice
  maximal 3-IC induced hypothermia (decrease of temperature): 9.8 ± 0.76 °C
[1]; β2-/- mice
  maximal 3-IC induced hypothermia (decrease of temperature): 8.4 ± 1 °C
[2]; anterior olfactory nucleus
  Cytisine-resistant [125I]epibatidine binding: 13.27 ± 2.48 fmol/mg
[2]; anteromedial thalamic nucleus
  Cytisine-resistant [125I]epibatidine binding: 3.97 ± 0.25 fmol/mg
  Cytisine-resistant [125I]epibatidine binding % change: 22.0%
[2]; autoradiography, 0.2 mg/kg/h iv 7 days
  cytisine-resistant [125I]epibatidine sites after chronic treatment: not affected
[2]; caudate putamen
  Cytisine-resistant [125I]epibatidine binding: 2.39 ± 0.29 fmol/mg
  Cytisine-resistant [125I]epibatidine binding % change: 18.2%
[2]; cingulate cortex
  Cytisine-resistant [125I]epibatidine binding: 1.25 ± 0.13 fmol/mg
  Cytisine-resistant [125I]epibatidine binding % change: 26.9%
[2]; dentate gyrus (granular layer)
  Cytisine-resistant [125I]epibatidine binding: 1.15 ± 0.06 fmol/mg
  Cytisine-resistant [125I]epibatidine binding % change: 17.3%
[2]; [8]
  Cytisine-resistant [125I]epibatidine binding: 9.89 ± 0.66 fmol/mg
  Cytisine-resistant [125I]epibatidine binding % change: -2.8%
[2]; dorsomedial thalamic nucleus
  Cytisine-resistant [125I]epibatidine binding: 3.78 ± 0.50 fmol/mg
  Cytisine-resistant [125I]epibatidine binding % change: 5.3%
[2]; fasciculus retroflexus
  Cytisine-resistant [125I]epibatidine binding: 63.47 ± 4.86 fmol/mg
  Cytisine-resistant [125I]epibatidine binding % change: 3.1%
[2]; hippocampus (CA1-3)
  Cytisine-resistant [125I]epibatidine binding: 0.98 ± 0.06 fmol/mg
  Cytisine-resistant [125I]epibatidine binding % change: 20.2%
[2]; inferior colliculus (central)
  Cytisine-resistant [125I]epibatidine binding: 4.00 ± 1.42 fmol/mg
  Cytisine-resistant [125I]epibatidine binding % change: 68.2%
[2]; inferior colliculus (dorsal)
  Cytisine-resistant [125I]epibatidine binding: 10.17 ± 2.62 fmol/mg
  Cytisine-resistant [125I]epibatidine binding % change: 67.7%
[2]; inferior colliculus (external)
  Cytisine-resistant [125I]epibatidine binding: 2.55 ± 0.19 fmol/mg
  Cytisine-resistant [125I]epibatidine binding % change: 24.2%
[2]; interpeduncular nucleus
  Cytisine-resistant [125I]epibatidine binding: 211.95 ± 31.83 fmol/mg
[2]; medial geniculate nucleus
  Cytisine-resistant [125I]epibatidine binding: 4.43 ± 0.80 fmol/mg
  Cytisine-resistant [125I]epibatidine binding % change: 38.1%
[2]; medial habenula
  Cytisine-resistant [125I]epibatidine binding: 282.84 ± 31.53 fmol/mg
  Cytisine-resistant [125I]epibatidine binding % change: -13.5%
[2]; nucleus accumbens
  Cytisine-resistant [125I]epibatidine binding: 1.95 ± 0.21 fmol/mg
  Cytisine-resistant [125I]epibatidine binding % change: 12.9%
[2]; olfactory tubercle
  Cytisine-resistant [125I]epibatidine binding: 2.9 ± 0.5 fmol/mg
  Cytisine-resistant [125I]epibatidine binding % change: -17.1%
[2]; optic tract
  Cytisine-resistant [125I]epibatidine binding: 1.75 ± 0.22 fmol/mg
  Cytisine-resistant [125I]epibatidine binding % change: 26.1%
[2]; parietal cortex (layers 1-3)
  Cytisine-resistant [125I]epibatidine binding: 0.62 ± 0.06 fmol/mg
  Cytisine-resistant [125I]epibatidine binding % change: 24.6%
[2]; parietal cortex (layers 4-6)
  Cytisine-resistant [125I]epibatidine binding: 1.29 ± 0.07 fmol/mg
  Cytisine-resistant [125I]epibatidine binding % change: 45.9%
[2]; retrosplenial Cortex
  Cytisine-resistant [125I]epibatidine binding: 1.63 ± 0.11 fmol/mg
  Cytisine-resistant [125I]epibatidine binding % change: 35.8%
[2]; subiculum
  Cytisine-resistant [125I]epibatidine binding: 1.89 ± 0.10 fmol/mg
[2]; substantia nigra
  Cytisine-resistant [125I]epibatidine binding: 1.6 ± 0.2 fmol/mg
  Cytisine-resistant [125I]epibatidine binding % change: 6.7%
[2]; [9]
  Cytisine-resistant [125I]epibatidine binding: 3.21 ± 0.14 fmol/mg
  Cytisine-resistant [125I]epibatidine binding % change: 0.5%
[2]; [10]
  Cytisine-resistant [125I]epibatidine binding: 11.25 ± 0.12 fmol/mg
  Cytisine-resistant [125I]epibatidine binding % change: 10.8%
[2]; ventral tegmental area
  Cytisine-resistant [125I]epibatidine binding: 3.4 ± 0.69 fmol/mg
  Cytisine-resistant [125I]epibatidine binding % change: 20.5%
[2]; ventromedial thalamic nucleus
  Cytisine-resistant [125I]epibatidine binding: 3.29 ± 0.46 fmol/mg
  Cytisine-resistant [125I]epibatidine binding % change: 13.4%
[2]; zona incerta
  Cytisine-resistant [125I]epibatidine binding: 2.34 ± 0.22 fmol/mg
[3]
  EC50: 11 nM
[4]
  Ki: 7 nM
[5]
  increase in [125I]α-bungarotoxin binding sites compared to saline: 58%
[6]; 0.2 mg/kg ip acute, DBA/2J
  decrease of basal temperature: 7.7 ± 0.5 °C
[6]; 0.2 mg/kg ip, DBA/2J and C57BL/6J
  tremors or diarrhea: without inducing tremors or diarrhea
[6]; 1 mg/kg ip, DBA/2J
  maximal temperature decrease: 11.9 ± 0.4 °C
[6]; 3-IC 0.2 mg/kg, DBA/2J
  time of maximal hypothermia after 3-IC injection, saline pretreated: 40 min
[6]; any dose tested (0.05-1 mg/kg ip), DBA/2J and C57BL/6J
  seizures: no seizures were noted
[6]; hexamethonium experiment, 3-IC 0.2 mg/kg, DBA/2J
  maximal 3-IC-induced hypothermia after saline pretreatment: 8.10 ± 0.63 °
[6]; ip acute, DBA/2J and C57BL/6J
  doses at which tremors were seen: above 0.5 mg/kg
[6]; ip, DBA/2J, maximal drop in temperature
  ED50 for hypothermia: 0.15 ± 0.04 mg/kg
[6]; mecamylamine experiment, 3-IC 0.2 mg/kg ip, DBA/2J
  3-IC-induced hypothermia after saline pretreatment: 8.50 ± 0.42 °C
[7]; anterior olfactory nucleus
  Cytisine-sensitive [125I]epibatidine binding: 16.1 ± 1.4 fmol/mg
  Cytisine-sensitive [125I]epibatidine binding % change: 53.5%
[7]; anteromedial thalamic nucleus
  Cytisine-sensitive [125I]epibatidine binding: 50.3 ± 4.0 fmol/mg
  Cytisine-sensitive [125I]epibatidine binding % change: -0.8%
[7]; caudate putamen
  Cytisine-sensitive [125I]epibatidine binding: 20.3 ± 1.9 fmol/mg
  Cytisine-sensitive [125I]epibatidine binding % change: 68.3 * %
[7]; cingulate cortex
  Cytisine-sensitive [125I]epibatidine binding: 23.6 ± 1.5 fmol/mg
  Cytisine-sensitive [125I]epibatidine binding % change: 42.0%
[7]; dentate gyrus (granular layer)
  Cytisine-sensitive [125I]epibatidine binding: 12.3 ± 0.6 fmol/mg
  Cytisine-sensitive [125I]epibatidine binding % change: 46.8 * %
[7]; [8]
  Cytisine-sensitive [125I]epibatidine binding: 70.7 ± 3.9 fmol/mg
  Cytisine-sensitive [125I]epibatidine binding % change: 9.7%
[7]; dorsomedial thalamic nucleus
  Cytisine-sensitive [125I]epibatidine binding: 52.9 ± 5.2 fmol/mg
  Cytisine-sensitive [125I]epibatidine binding % change: -4.5%
[7]; fasciculus retroflexus
  Cytisine-sensitive [125I]epibatidine binding: 40.2 ± 4.0 fmol/mg
  Cytisine-sensitive [125I]epibatidine binding % change: 1.0%
[7]; hippocampus (CA1-3)
  Cytisine-sensitive [125I]epibatidine binding: 9.0 ± 0.2 fmol/mg
  Cytisine-sensitive [125I]epibatidine binding % change: 56.3 *** %
[7]; inferior colliculus (central)
  Cytisine-sensitive [125I]epibatidine binding: 12.2 ± 2.5 fmol/mg
  Cytisine-sensitive [125I]epibatidine binding % change: 97.2 * %
[7]; inferior colliculus (dorsal)
  Cytisine-sensitive [125I]epibatidine binding: 22.8 ± 2.1 fmol/mg
  Cytisine-sensitive [125I]epibatidine binding % change: 68.7 * %
[7]; inferior colliculus (external)
  Cytisine-sensitive [125I]epibatidine binding: 16.8 ± 2.1 fmol/mg
  Cytisine-sensitive [125I]epibatidine binding % change: 88.9 * %
[7]; interpeduncular nucleus
  Cytisine-sensitive [125I]epibatidine binding: 194.7 ± 42.8 fmol/mg
  Cytisine-sensitive [125I]epibatidine binding % change: -0.6%
[7]; medial geniculate nucleus
  Cytisine-sensitive [125I]epibatidine binding: 49.4 ± 8.2 fmol/mg
  Cytisine-sensitive [125I]epibatidine binding % change: 27.2%
[7]; medial habenula
  Cytisine-sensitive [125I]epibatidine binding: 171.3 ± 36.4 fmol/mg
  Cytisine-sensitive [125I]epibatidine binding % change: 52.6%
[7]; nucleus accumbens
  Cytisine-sensitive [125I]epibatidine binding: 15.9 ± 2.1 fmol/mg
  Cytisine-sensitive [125I]epibatidine binding % change: 91.8 * %
[7]; olfactory tubercle
  Cytisine-sensitive [125I]epibatidine binding: 14.5 ± 1.6 fmol/mg
  Cytisine-sensitive [125I]epibatidine binding % change: 83.5 * %
[7]; optic tract
  Cytisine-sensitive [125I]epibatidine binding: 15.1 ± 2.9 fmol/mg
  Cytisine-sensitive [125I]epibatidine binding % change: 126.2%
[7]; optic tract, listed as 3-iodocytisine
  Cytisine-sensitive [125I]epibatidine binding % change: 126.2 * %
[7]; parietal cortex (layers 1-3)
  Cytisine-sensitive [125I]epibatidine binding: 9.1 ± 1.0 fmol/mg
  Cytisine-sensitive [125I]epibatidine binding % change: 71.7 * %
[7]; parietal cortex (layers 4-6)
  Cytisine-sensitive [125I]epibatidine binding: 19.0 ± 1.6 fmol/mg
  Cytisine-sensitive [125I]epibatidine binding % change: 79.7 * %
[7]; retrosplenial Cortex
  Cytisine-sensitive [125I]epibatidine binding: 26.6 ± 2.7 fmol/mg
  Cytisine-sensitive [125I]epibatidine binding % change: 35.6%
[7]; subiculum
  Cytisine-sensitive [125I]epibatidine binding: 41.7 ± 3.8 fmol/mg
  Cytisine-sensitive [125I]epibatidine binding % change: 27.8%
[7]; substantia nigra
  Cytisine-sensitive [125I]epibatidine binding: 43.6 ± 7.3 fmol/mg
  Cytisine-sensitive [125I]epibatidine binding % change: 38.0%
[7]; [9]
  Cytisine-sensitive [125I]epibatidine binding: 47.3 ± 2.2 fmol/mg
  Cytisine-sensitive [125I]epibatidine binding % change: 60.6 *** %
[7]; [10]
  Cytisine-sensitive [125I]epibatidine binding: 51.2 ± 4.4 fmol/mg
  Cytisine-sensitive [125I]epibatidine binding % change: 50.2 ** %
[7]; ventral tegmental area
  Cytisine-sensitive [125I]epibatidine binding: 25.1 ± 1.5 fmol/mg
  Cytisine-sensitive [125I]epibatidine binding % change: 45.2%
[7]; ventral tegmental area, listed as 3-iodocytisine
  Cytisine-sensitive [125I]epibatidine binding % change: 45.2 * %
[7]; ventromedial thalamic nucleus
  Cytisine-sensitive [125I]epibatidine binding: 50.7 ± 1.5 fmol/mg
  Cytisine-sensitive [125I]epibatidine binding % change: -0.8%
[7]; zona incerta
  Cytisine-sensitive [125I]epibatidine binding: 13.7 ± 1.2 fmol/mg
  Cytisine-sensitive [125I]epibatidine binding % change: 55.3 * %
